Measurements: article PMC7471432 (Acta Pharmacologica Sinica, 2020)
Like-named read-outs stand apart in the source and are kept apart here.

What was measured:
[1] = tested on: 6-Hz-induced seizure model mice; assay: 6-Hz corneal kindling epilepsy test; type: in vivo, mouse; details: 100 mg/kg; GM oral 60 min prior to stimulation; 32 mA
CaV currents = assay: Total CaV currents, whole-cell voltage-clamp, rat hippocampal neurons; type: cell-based; details: read-out: IC50 on total CaV currents; holding −90 mV, test pulse 0 mV, n = 6
Summary of the method: (§1)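 Rat hippocampal neurons were recorded in whole-cell voltage-clamp with a CsCl/TEA/5 mM MgATP internal (pH 7.2) and a bath containing 5 mM CaCl2 and 20 mM TEA-Cl (pH 7.4). Currents were evoked by steps from −90 mV to 0 mV at room temperature. Activation and inactivation curves were fitted with Boltzmann equations, and IC50 with a 3-parameter Hill equation.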

NaV currents = assay: NaV currents, whole-cell voltage-clamp, acutely isolated rat hippocampal neurons; type: cell-based
KA receptors = assay: KA-induced currents, rat hippocampal neurons; type: cell-based; details: n = 4
Summary of the method: (§2)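 Whole-cell recordings were made at room temperature from rat hippocampal neurons held at −60 mV. Currents were activated by applying the corresponding ligand under continuous bath perfusion. Signals were filtered at 2 kHz and digitized at 10 kHz. Data are means ± SEM, tested by paired two-tailed t test against control.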

AMPA receptors = assay: AMPA-induced currents, rat hippocampal neurons; type: cell-based; details: n = 4
Summary of the method: as §2

[2] = tested on: MES-induced seizure model mice; assay: MES-induced seizure assay; type: in vivo, mouse; details: oral
[3] = tested on: cultured mouse hippocampal neurons; type: cell-based
Summary of the method: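 Hippocampi from E18 C57BL/6 mouse embryos were digested with 3 mg/mL proteinase for 8 min at 32 °C, triturated, and plated on poly-D-lysine coverslips. Cells were switched to serum-free Neurobasal-A/B-27 after 6 h and recorded after 12 days. Whole-cell current-clamp used a KCl/EGTA pipette (pH 7.2) and perfused NaCl/HEPES bath (pH 7.4), at room temperature.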

HVA calcium currents = assay: High-voltage-activated; type: cell-based, rat; details: 10 µmol/L GM
Summary of the method: as §1

[4] = tested on: delayed rectifier potassium current (IK); assay: Delayed rectifier potassium current; type: cell-based, rat; details: read-out: IC50 on IK; n = 5
Summary of the method: (§3)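 Rat hippocampal neurons were recorded in whole-cell voltage-clamp with a KCl/EGTA internal and a NaCl/KCl bath. Cells were held at −50 mV, prepulsed to −110 mV for 500 ms, then stepped from −110 to 40 mV. For IK, a 50 ms step to −50 mV removed IA, and amplitude was read at 300 ms. IA was read as peak. IC50 came from a 3-parameter Hill fit.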

[5] = tested on: isolated rat aorta strips; details: 10 µmol/L GM; cited from earlier work
NMDA receptors = assay: NMDA-induced currents, rat hippocampal neurons; type: cell-based; details: n = 4
Summary of the method: as §2

nACh receptors = assay: Acetylcholine-evoked currents, cultured rat hippocampal neurons; type: cell-based; details: 30 μmol/L GM
Summary of the method: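 Cultured rat hippocampal neurons were held at −60 mV in whole-cell mode, and acetylcholine-evoked currents were recorded at room temperature with and without test compound. Concentration–response data (IDrug/IControl) were fitted to a 3-parameter Hill equation to obtain IC50. Data are means ± SEM.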

GABA receptors = assay: GABA-induced currents, rat hippocampal neurons; type: cell-based; details: n = 4
Summary of the method: as §2

LVA calcium currents = assay: Low-voltage-activated; type: cell-based, rat; details: 10 µmol/L GM
Summary of the method: as §1

[6] = tested on: transient outward potassium current (IA); assay: Transient outward potassium current; type: cell-based, rat; details: read-out: IC50 on IA; n = 5
Summary of the method: as §3

human Kir2.1 channels = biological target: T1, human Kir2.1 channels (Homo sapiens, UniProt P63252); assay: Kir2.1 currents in HEK-293 cells stably expressing hKir2.1; type: cell-based
T1 sequence (P63252 1-427): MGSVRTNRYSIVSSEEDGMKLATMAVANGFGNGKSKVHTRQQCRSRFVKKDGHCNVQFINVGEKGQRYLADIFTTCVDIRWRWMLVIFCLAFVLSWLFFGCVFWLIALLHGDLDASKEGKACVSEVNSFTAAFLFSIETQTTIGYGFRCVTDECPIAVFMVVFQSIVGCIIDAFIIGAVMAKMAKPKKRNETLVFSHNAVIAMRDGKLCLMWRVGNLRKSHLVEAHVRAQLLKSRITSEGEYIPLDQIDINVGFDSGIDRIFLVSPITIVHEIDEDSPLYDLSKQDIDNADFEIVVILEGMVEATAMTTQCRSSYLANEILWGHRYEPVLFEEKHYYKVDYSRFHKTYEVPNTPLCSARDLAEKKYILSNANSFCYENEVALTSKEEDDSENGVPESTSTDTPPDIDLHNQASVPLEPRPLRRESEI
Summary of the method: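 HEK-293 cells stably expressing human Kir2.1 were held at −70 mV and given a 500 ms test pulse to −140 mV. The internal was 140 mM KCl with EGTA (pH 7.2) and the bath was NaCl/KCl (pH 7.4), at room temperature. Inhibition ratios are means ± SEM, compared with paired t test against control.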

With `CC[C@@H](C(N)=O)N1CCCC1=O` [LEV, Levetiracetam, reference compound] the “Protection rate (%)” value [1] was 100%.
For Geissoschizine methyl ether [GM], the IC50 (CaV currents) was 13.3 µM, the “half-activation voltage of NaV currents” value (NaV currents; 10 µmol/L GM, control −45.1 ± 1.0 mV) was −42.7 ± 0.8 mV and the “V1/2 of steady-state inactivation of NaV currents” value (NaV currents; 10 µmol/L GM, control −54.4 ± 0.5 mV) was −61.4 ± 0.6 mV. For the same molecule, the IC50 (NaV currents; read-out: IC50 on NaV currents, holding −90 mV, test pulse −20 mV, n = 7) was 10.2 µM, the “Protection rate (%)” value [1] was 70% and the “change of KA (glutamate) receptor-mediated currents” value (KA receptors; 30 µmol/L GM) was “No remarkable changes”. The “modulation of KA (glutamate) receptor-mediated currents” value (KA receptors; 100 µmol/L GM) was “very weak”, the “change of AMPA (glutamate) receptor-mediated currents” value (AMPA receptors; 30 µmol/L GM) was “No remarkable changes” and the “modulation of AMPA (glutamate) receptor-mediated currents” value (AMPA receptors; 100 µmol/L GM) was “very weak”. The “ED50 for protection against MES” value [2] was 78.9 (60.3–103.3) mg/kg, the “resting membrane potential after GM perfusion” value [3] was “did not change” and the “inhibition ratio of firing frequency” value ([3]; 1 μmol/L GM, n = 6) was 45.3% ± 3.7%. For the same molecule, the “inhibition ratio of firing frequency” value ([3]; 3 μmol/L GM, n = 6) was 49.6% ± 5.1%, the “reduction of action potential amplitude” value ([3]; 3 μmol/L GM, n = 6) was 9.5% ± 1.8% and the “inhibition ratio of firing frequency” value ([3]; 10 μmol/L GM, n = 6) was 82.3% ± 1.1%. The “reduction of action potential amplitude” value ([3]; 10 μmol/L GM, n = 6) was 20.9% ± 3.2%, the “half-width of the action potential” value ([3]; 10 μmol/L GM, control 2.0 ± 0.2 ms, n = 6) was 2.7 ± 0.4 ms and the “inhibition ratio of firing frequency” value ([3]; 30 μmol/L GM, n = 6) was 97.8% ± 0.5%. For the same molecule, the “reduction of action potential amplitude” value ([3]; 30 μmol/L GM, n = 6) was 100.0%, the “change of activation curve of HVA currents” value (HVA calcium currents) was “did not exhibit a remarkable change” and the “reduction of HVA currents” value (HVA calcium currents; elicited at 0 mV, n = 7) was 28.5% ± 10.9%. The “shift in inactivation curve of HVA currents” value (HVA calcium currents; n = 9) was “No significant shift”, the IC50 [4] was 1.6 µM and the “effect on Bay K8644- or Ca2+-induced contractions” value [5] was “able to relax”. For the same molecule, the “change of NMDA (glutamate) receptor-mediated currents” value (NMDA receptors; 30 µmol/L GM) was “No remarkable changes”, the “modulation of NMDA (glutamate) receptor-mediated currents” value (NMDA receptors; 100 µmol/L GM) was “very weak” and the “inhibition of acetylcholine-evoked currents” value (nACh receptors) was “completely inhibited”. The “change of GABA receptor-mediated currents” value (GABA receptors; 30 µmol/L GM) was “No remarkable changes”, the “modulation of GABA receptor-mediated currents” value (GABA receptors; 100 µmol/L GM) was “very weak” and the “change of activation curve of LVA currents” value (LVA calcium currents) was “did not exhibit a remarkable change”. The “reduction of LVA currents” value (LVA calcium currents; elicited at 0 mV, n = 7) was 48.4% ± 6.9%, the “effect on LVA current inactivation” value (LVA calcium currents; n = 5) was “lack of an effect” and the IC50 [6] was 50 µM. The “inhibition ratio of Kir2.1 currents” value (human Kir2.1 channels; 10 µmol/L GM, n = 5) was 1.3% ± 2.2%, the “inhibition ratio of Kir2.1 currents” value (human Kir2.1 channels; 30 µmol/L GM, n = 7) was 3.8% ± 1.5% and the “inhibition ratio of Kir2.1 currents” value (human Kir2.1 channels; 100 µmol/L GM, n = 10) was 13.9% ± 2.2%.
